According to ChEMBL document CHEMBL2163244, “Structure-guided design, synthesis and biological evaluation of novel DNA ligase inhibitors with in vitro and in vivo anti-staphylococcal activity” (Bioorg Med Chem Lett, 2012):
Converted amounts (≈) assume the structure as drawn. The source made the active and inactive calls. The calls are words filed in the database; no cut-off is given here.

How the values were obtained:
[1] = target: T1, Dihydrofolate reductase (Homo sapiens) (UniProt P00374); experiment: Inhibition of human DHFR
T1 sequence (whole entry): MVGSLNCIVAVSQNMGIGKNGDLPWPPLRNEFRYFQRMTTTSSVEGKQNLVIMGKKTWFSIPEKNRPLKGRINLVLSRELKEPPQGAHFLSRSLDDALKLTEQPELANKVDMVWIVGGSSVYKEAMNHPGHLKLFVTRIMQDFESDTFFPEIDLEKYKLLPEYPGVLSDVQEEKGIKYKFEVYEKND

[2] = target: DNA ligase 1 (Homo sapiens) (UniProt P18858); experiment: Inhibition of human DNA Ligase 1
Chain of DNA ligase 1 (Homo sapiens) (P18858 whole entry): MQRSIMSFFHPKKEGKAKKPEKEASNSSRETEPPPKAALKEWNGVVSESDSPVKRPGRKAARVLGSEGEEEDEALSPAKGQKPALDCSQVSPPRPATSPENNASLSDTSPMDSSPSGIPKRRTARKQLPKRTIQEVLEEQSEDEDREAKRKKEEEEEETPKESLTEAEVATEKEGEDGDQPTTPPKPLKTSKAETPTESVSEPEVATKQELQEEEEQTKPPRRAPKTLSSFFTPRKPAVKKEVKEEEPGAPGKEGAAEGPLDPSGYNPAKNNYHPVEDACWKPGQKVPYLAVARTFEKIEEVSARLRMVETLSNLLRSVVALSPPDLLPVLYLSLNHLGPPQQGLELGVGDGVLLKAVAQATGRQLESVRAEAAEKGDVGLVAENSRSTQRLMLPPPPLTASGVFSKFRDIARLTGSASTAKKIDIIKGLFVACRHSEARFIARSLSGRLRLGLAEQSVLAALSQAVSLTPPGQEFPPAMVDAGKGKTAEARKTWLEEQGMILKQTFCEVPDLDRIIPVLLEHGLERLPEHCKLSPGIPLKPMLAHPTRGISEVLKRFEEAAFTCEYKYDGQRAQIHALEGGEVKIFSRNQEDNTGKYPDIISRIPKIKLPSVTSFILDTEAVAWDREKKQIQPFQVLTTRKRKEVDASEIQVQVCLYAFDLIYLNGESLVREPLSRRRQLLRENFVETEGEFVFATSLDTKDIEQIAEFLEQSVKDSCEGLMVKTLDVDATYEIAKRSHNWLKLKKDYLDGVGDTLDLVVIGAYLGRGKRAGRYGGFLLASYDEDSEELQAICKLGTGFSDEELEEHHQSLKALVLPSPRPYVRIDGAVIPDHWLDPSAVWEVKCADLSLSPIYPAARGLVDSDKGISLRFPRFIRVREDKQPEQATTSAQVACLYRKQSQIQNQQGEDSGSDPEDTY

Haemophilus influenzae = experiment: Antibacterial activity against wild type Haemophilus influenzae A921 by CLSI dilution method; type: functional
Staphylococcus aureus [3] = experiment: Antibacterial activity against wild type Staphylococcus aureus ATCC 29213 by CLSI dilution method; type: functional
[4] = Inhibition of Streptococcus pneumoniae NAD-dependent DNA ligase assessed as equilibrium dissociation constant
[5] = Inhibition of Escherichia coli NAD-dependent DNA ligase
Streptococcus pneumoniae [6] = experiment: Antibacterial activity against wild type Streptococcus pneumoniae A-216 by CLSI dilution method; type: functional
Escherichia coli [7] = experiment: Antibacterial activity against tolC/rfaC-deficient Escherichia coli; type: functional
Escherichia coli [8] = experiment: Antibacterial activity against tolC/rfaC-deficient Escherichia coli harboring ligA251 mutant; type: functional
Procedure, shortened: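 MIC read-out. The E. coli strain carries only the ligA251 allele (L15F exchange), which gives more than 20-fold reduced ligation activity and sensitizes it to LigA inhibitors.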

[9] = Selectivity ratio of IC50 for Streptococcus pneumoniae NAD-dependent DNA ligase to IC50 for Staphylococcus aureus NAD-dependent DNA ligase
Saccharomyces cerevisiae = experiment: Antifungal activity against Saccharomyces cerevisiae A136 expressing ATP-dependent DNA ligase by CLSI dilution method; type: functional
Escherichia coli [10] = experiment: Antibacterial activity against Escherichia coli ATCC 25922 by CLSI dilution method; type: functional
Klebsiella pneumoniae = experiment: Antibacterial activity against Klebsiella pneumoniae T6474 by CLSI dilution method; type: functional
Acinetobacter baumannii = experiment: Antibacterial activity against Acinetobacter baumannii T6474 by CLSI dilution method; type: functional
Moraxella catarrhalis = experiment: Antibacterial activity against Moraxella catarrhalis A894 by CLSI dilution method; type: functional
Pseudomonas aeruginosa = experiment: Antibacterial activity against Pseudomonas aeruginosa ATCC 27853 by CLSI dilution method; type: functional
Clostridioides difficile = experiment: Antibacterial activity against Clostridium difficile ATCC A1148 by CLSI dilution method; type: functional
Streptococcus pneumoniae [11] = experiment: Antibacterial activity against Streptococcus pneumoniae ATCC 49619 by CLSI dilution method; type: functional
Enterococcus faecalis = experiment: Antibacterial activity against Enterococcus faecalis ATCC 29212 by CLSI dilution method; type: functional
Enterococcus faecium = experiment: Antibacterial activity against Enterococcus faecium A949 by CLSI dilution method; type: functional
Staphylococcus aureus [12] = experiment: Antibacterial activity against Staphylococcus aureus ATCC 25923 by CLSI dilution method in presence of 50% human serum; type: functional
Procedure, shortened: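 MIC determined in the presence of 50% human serum.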

Staphylococcus aureus [13] = experiment: Antibacterial activity against Staphylococcus aureus ATCC 25923 by CLSI dilution method; type: functional
Staphylococcus aureus [14] = experiment: Antibacterial activity against Staphylococcus aureus A798 by CLSI dilution method; type: functional
Staphylococcus aureus [15] = experiment: Antibacterial activity against […]-sensitive Staphylococcus aureus DM 11823; type: functional
Staphylococcus aureus [16] = experiment: Bacteriostatic activity against […]-sensitive Staphylococcus aureus DM 11823 in mouse neutropenic thigh infection model at 100 mg/kg, sc administered 2 hrs post infection measured after 24 hrs; type: functional, organism-based; design: dose 100 mg/kg
Procedure, shortened: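 Neutropenic murine thigh infection with a quinolone-sensitive laboratory descendant of S. aureus DSM 11823. Inoculum 2×10^3 cfu given i.m. Compound given once at 100 mg/kg s.c., 2 h post-infection, in 5% DMSO/15% Solutol HS15 in water. Bacterial burden assessed 24 h after infection.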

[17] = AUC (0 to 24 hrs) in mouse at 10 mg/kg, sc; type: ADME, organism-based; design: time < 24 hr, dose 10 mg/kg, route subcutaneous; conditions: plasma
[18] = Cmax in mouse at 10 mg/kg, sc; type: ADME, organism-based; design: dose 10 mg/kg, route subcutaneous; conditions: in vivo
[19] = Fraction unbound in mouse plasma at 10 mg/kg, sc; type: ADME, organism-based; design: dose 10 mg/kg, route subcutaneous
[20] = Terminal half life in mouse at 10 mg/kg, sc; type: ADME, organism-based; design: dose 10 mg/kg, route subcutaneous; conditions: in vivo, read-out: beta t1/2 (converted)
Rattus norvegicus [21] = experiment: fAUC (0 to 24 hrs) in rat at 1 mg/kg, po; type: ADME, organism-based; design: dose 1 mg/kg, route oral; conditions: in vivo
[22] = Fraction unbound in rat plasma at 0.1 mg/kg, iv and 1 mg/kg, po; type: ADME, organism-based
Rattus norvegicus [23] = experiment: fAUC (0 to infinity) in rat at 0.1 mg/kg, iv; type: ADME, organism-based; design: dose 0.1 mg/kg, route intravenous; conditions: in vivo
Procedure, shortened: (§1)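 Rat intravenous PK: 0.1 mg/kg dose in 5% DMSO/28.5% HPBCD in water. Total plasma clearance is in mL/min/kg. Volume of distribution at steady state is in L/kg.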

[24] = AUC (0 to 24 hrs) in rat at 1 mg/kg, po; type: ADME, organism-based; design: time < 24 hr, dose 1 mg/kg, route oral; conditions: plasma
[25] = Cmax in rat at 1 mg/kg, po; type: ADME, organism-based; design: dose 1 mg/kg, route oral; conditions: in vivo
[26] = Terminal half life in rat at 0.1 mg/kg, iv and 1 mg/kg, po; type: ADME, organism-based; conditions: in vivo, read-out: beta t1/2 (converted)
[27] = Total plasma clearance in rat at 0.1 mg/kg, iv and 1 mg/kg, po; type: ADME, organism-based; procedure, shortened: as §1
[28] = Volume of distribution at steady state in rat at 0.1 mg/kg, iv and 1 mg/kg, po; type: ADME, organism-based; conditions: in vivo, read-out: Vdss; procedure, shortened: as §1
[29] = Oral bioavailability in rat at 1 mg/kg; type: ADME, organism-based; conditions: in vivo
[30] = Intrinsic clearance in rat hepatocytes measured per 10^6 cells; type: ADME, cell-based, Hepatocyte; conditions: read-out: CLH
Cytochrome P450 3A4 = Cytochrome P450 3A4 (Homo sapiens, UniProt P08684); experiment: Inhibition of human CYP3A4; type: ADME
Chain of Cytochrome P450 3A4 (P08684 whole entry): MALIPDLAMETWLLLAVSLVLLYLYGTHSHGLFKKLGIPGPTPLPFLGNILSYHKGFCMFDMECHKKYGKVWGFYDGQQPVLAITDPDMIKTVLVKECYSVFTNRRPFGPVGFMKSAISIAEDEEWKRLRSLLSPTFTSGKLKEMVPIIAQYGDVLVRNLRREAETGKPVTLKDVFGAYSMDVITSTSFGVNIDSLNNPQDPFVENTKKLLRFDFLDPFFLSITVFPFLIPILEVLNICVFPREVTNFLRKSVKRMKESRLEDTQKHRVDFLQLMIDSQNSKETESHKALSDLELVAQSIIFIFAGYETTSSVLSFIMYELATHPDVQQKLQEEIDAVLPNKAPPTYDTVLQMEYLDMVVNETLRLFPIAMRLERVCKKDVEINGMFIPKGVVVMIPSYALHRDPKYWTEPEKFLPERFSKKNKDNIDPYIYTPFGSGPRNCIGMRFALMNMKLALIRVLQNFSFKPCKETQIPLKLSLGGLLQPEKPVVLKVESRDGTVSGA

Cytochrome P450 2D6 = Cytochrome P450 2D6 (Homo sapiens, UniProt P10635); experiment: Inhibition of human CYP2D6; type: ADME
Chain of Cytochrome P450 2D6 (P10635 whole entry): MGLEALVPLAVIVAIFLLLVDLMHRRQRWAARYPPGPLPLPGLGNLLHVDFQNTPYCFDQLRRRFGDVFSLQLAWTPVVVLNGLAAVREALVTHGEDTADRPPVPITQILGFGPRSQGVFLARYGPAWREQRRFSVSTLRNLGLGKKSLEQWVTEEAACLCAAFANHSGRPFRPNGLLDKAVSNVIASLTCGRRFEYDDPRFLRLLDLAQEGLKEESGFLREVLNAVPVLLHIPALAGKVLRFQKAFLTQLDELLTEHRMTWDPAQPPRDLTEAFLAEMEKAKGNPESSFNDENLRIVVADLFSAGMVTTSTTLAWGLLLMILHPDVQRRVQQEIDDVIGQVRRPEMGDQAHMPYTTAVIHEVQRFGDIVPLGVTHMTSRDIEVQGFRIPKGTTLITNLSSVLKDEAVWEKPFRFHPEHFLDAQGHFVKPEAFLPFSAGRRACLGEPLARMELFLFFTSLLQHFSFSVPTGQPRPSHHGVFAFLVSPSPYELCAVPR

Cytochrome P450 2C9 = Cytochrome P450 2C9 (Homo sapiens, UniProt P11712); experiment: Inhibition of human CYP2C9; type: ADME
Chain of Cytochrome P450 2C9 (P11712 whole entry): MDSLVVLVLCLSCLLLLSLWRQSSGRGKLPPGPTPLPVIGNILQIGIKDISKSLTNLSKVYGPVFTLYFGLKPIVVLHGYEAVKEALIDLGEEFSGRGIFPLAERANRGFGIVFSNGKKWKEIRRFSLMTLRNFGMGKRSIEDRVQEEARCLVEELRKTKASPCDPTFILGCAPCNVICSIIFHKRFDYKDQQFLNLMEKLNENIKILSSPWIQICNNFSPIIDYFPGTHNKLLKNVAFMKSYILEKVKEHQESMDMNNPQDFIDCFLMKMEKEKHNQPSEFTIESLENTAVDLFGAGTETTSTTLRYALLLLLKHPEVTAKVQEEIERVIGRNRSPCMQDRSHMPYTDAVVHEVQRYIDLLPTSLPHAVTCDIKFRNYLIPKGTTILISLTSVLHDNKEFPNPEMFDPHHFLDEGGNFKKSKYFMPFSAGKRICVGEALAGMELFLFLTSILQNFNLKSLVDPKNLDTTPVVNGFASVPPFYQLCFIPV

[31] = AUC (0 to infinity) in rat at 0.1 mg/kg, iv; type: ADME, organism-based; design: time infinity, dose 0.1 mg/kg, route intravenous; conditions: plasma; procedure, shortened: as §1
[32] = Intrinsic clearance in rat liver microsomes; type: ADME, Microsome; conditions: read-out: CLH
[33] = target: T1, Dihydrofolate reductase (Homo sapiens); experiment: Inhibition of human DHFR at 25 uM
[34] = target: DNA ligase 1 (Homo sapiens) (UniProt P18858); experiment: Inhibition of human DNA Ligase 1 at 25 uM
DNA ligase = DNA ligase (Staphylococcus aureus, UniProt Q9AIU7); experiment: Inhibition of Staphylococcus aureus NAD-dependent DNA ligase
Chain of DNA ligase (Q9AIU7 whole entry): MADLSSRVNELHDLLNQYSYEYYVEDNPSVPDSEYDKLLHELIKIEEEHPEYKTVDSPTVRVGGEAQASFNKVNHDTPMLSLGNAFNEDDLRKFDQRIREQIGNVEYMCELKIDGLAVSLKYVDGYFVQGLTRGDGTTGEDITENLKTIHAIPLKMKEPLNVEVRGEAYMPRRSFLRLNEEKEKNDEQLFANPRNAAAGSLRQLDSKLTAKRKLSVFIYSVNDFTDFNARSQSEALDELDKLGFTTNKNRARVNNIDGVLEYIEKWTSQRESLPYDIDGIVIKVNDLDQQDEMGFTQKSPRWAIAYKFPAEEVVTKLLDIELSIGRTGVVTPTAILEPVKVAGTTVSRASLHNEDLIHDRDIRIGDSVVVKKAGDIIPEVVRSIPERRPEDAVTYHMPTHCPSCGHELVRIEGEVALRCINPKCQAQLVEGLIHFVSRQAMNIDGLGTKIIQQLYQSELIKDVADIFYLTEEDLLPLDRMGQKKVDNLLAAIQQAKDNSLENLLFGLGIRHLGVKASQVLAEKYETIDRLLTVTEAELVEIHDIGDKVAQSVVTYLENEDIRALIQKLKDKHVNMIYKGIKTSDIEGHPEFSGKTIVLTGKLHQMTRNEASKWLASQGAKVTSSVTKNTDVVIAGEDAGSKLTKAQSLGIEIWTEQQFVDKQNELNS

In the case of `NC(=O)c1cc2c3c(c(Cl)nc2nc1N)CC3`, the inhibition [1] is reported as “inactive”, the inhibition [2] is reported as “inactive” and the MIC (Haemophilus influenzae) is reported as 8 µg/mL (≈ 32.2 µM). The MIC (Staphylococcus aureus [3]) was 16 µg/mL (≈ 64.3 µM), the Kd [4] was 152 nM and the IC50 [5] was 600 nM. The MIC (Streptococcus pneumoniae [6]) was > 16 µg/mL, the MIC (Escherichia coli [7]) was 8 µg/mL (≈ 32.2 µM) and the MIC (Escherichia coli [8]) was 0.25 µg/mL (≈ 1.01 µM).
In the case of `Cc1c(Cc2ccncc2)c(Cl)nc2nc(N)c(C(N)=O)cc12`, the inhibition [1] is reported as “inactive”, the inhibition [2] is reported as “inactive” and the MIC (Haemophilus influenzae) is reported as 2 µg/mL (≈ 6.1 µM). The MIC (Staphylococcus aureus [3]) was > 16 µg/mL, the Kd [4] was 118 nM and the IC50 [5] was 1000 nM. The MIC (Streptococcus pneumoniae [6]) was 8 µg/mL (≈ 24.4 µM), the MIC (Escherichia coli [7]) was > 16 µg/mL and the MIC (Escherichia coli [8]) was 0.25 µg/mL (≈ 0.763 µM).
With `NC(=O)c1cc2cc(Br)c(C(F)(F)F)nc2nc1N` the Ratio IC50 [9] was 2, the MIC (Saccharomyces cerevisiae) was > 32 µg/mL and the MIC (Escherichia coli [10]) was > 32 µg/mL. For the same compound, the MIC (Klebsiella pneumoniae) was > 32 µg/mL, the MIC (Acinetobacter baumannii) was > 32 µg/mL and the MIC (Moraxella catarrhalis) was 8 µg/mL (≈ 23.9 µM). For the same compound, the MIC (Pseudomonas aeruginosa) was > 32 µg/mL, the MIC (Clostridioides difficile) was 8 µg/mL (≈ 23.9 µM) and the MIC (Streptococcus pneumoniae [11]) was 16 µg/mL (≈ 47.7 µM). For the same compound, the MIC (Enterococcus faecalis) was 8 µg/mL (≈ 23.9 µM), the MIC (Enterococcus faecium) was > 32 µg/mL and the MIC (Staphylococcus aureus [12]) was 2 µg/mL. It also gave an MIC (Staphylococcus aureus [13]) of 1 µg/mL (≈ 2.98 µM), an MIC (Staphylococcus aureus [14]) of 1 µg/mL (≈ 2.98 µM) and an MIC (Staphylococcus aureus [15]) of 0.5 µg/mL (≈ 1.49 µM). For the same compound, the Activity (Staphylococcus aureus [16]) was “Active”, the AUC(0-t) at 24 h [17] was 84500 ng·h/mL and the Cmax [18] was 7050 ng/mL. It also gave a fraction unbound [19] of 0.046, a half-life [20] of 2.9 h and a fAUC (Rattus norvegicus [21]) of 171 ng·h/mL. The fraction unbound [22] was 0.14, the fAUC (Rattus norvegicus [23]) was 21 ng·h/mL and the AUC(0-t) at 24 h [24] was 1220 ng·h/mL. It also gave a Cmax [25] of 410 ng/mL, a half-life [26] of 2.3 h and a clearance [27] of 11 mL/min/kg. The Vd [28] was 0.71 L/kg, the bioavailability [29] was 80% and the hepatocyte CLint [30] was 1.8 µL/min/1e6 cells. For the same compound, the IC50 (Cytochrome P450 3A4) was > 50000 nM, the IC50 (Cytochrome P450 2D6) was > 50000 nM and the IC50 (Cytochrome P450 2C9) was > 50000 nM. For the same compound, the inhibition [1] was “inactive”, the inhibition [2] was “inactive” and the MIC (Haemophilus influenzae) was 0.125 µg/mL (≈ 0.373 µM). For the same compound, the MIC (Staphylococcus aureus [3]) was 1 µg/mL (≈ 2.98 µM), the IC50 [5] was 300 nM and the MIC (Streptococcus pneumoniae [6]) was 2 µg/mL (≈ 5.97 µM). It also gave an MIC (Escherichia coli [7]) of 2 µg/mL (≈ 5.97 µM), an MIC (Escherichia coli [8]) of 0.063 µg/mL (≈ 0.188 µM) and an AUC(0-inf) [31] of 150 ng·h/mL. For the same compound, the microsomal CLint [32] was 20 µL/min/mg.
For `Cc1c(Cc2ccccc2)c(Cl)nc2nc(N)c(C(N)=O)cc12`, the inhibition [1] was “inactive”, the inhibition [2] was “inactive” and the MIC (Haemophilus influenzae) was 2 µg/mL (≈ 6.12 µM). The MIC (Staphylococcus aureus [3]) was 4 µg/mL (≈ 12.2 µM), the Kd [4] was 107 nM and the IC50 [5] was 500 nM. For the same compound, the MIC (Streptococcus pneumoniae [6]) was 4 µg/mL (≈ 12.2 µM), the MIC (Escherichia coli [7]) was 4 µg/mL (≈ 12.2 µM) and the MIC (Escherichia coli [8]) was 0.125 µg/mL (≈ 0.383 µM).
For `COc1nc2nc(N)nc(N)c2nc1C`, the inhibition [33] was “inactive”, the inhibition [34] was “inactive” and the IC50 [5] was 25000 nM. For the same compound, the IC50 (DNA ligase) was 2500 nM, the MIC (Escherichia coli [7]) was > 16 µg/mL and the MIC (Escherichia coli [8]) was 2 µg/mL (≈ 9.7 µM).
